According to ChEMBL document CHEMBL4118078, “Developing pyridazine-3-carboxamides to be CB2 agonists: The design, synthesis, structure-activity relationships and docking studies” (Eur J Med Chem, 2017):

Assays:
[1] = target: T1, Cannabinoid receptor 1 (Homo sapiens, UniProt P21554); test: Agonist activity at CB1 receptor (unknown origin) expressed in CHO cells assessed as induction of calcium mobilization by fluo-4 AM dye-based fluorescence assay; type: functional, cell-based
[2] = target: T2, Cannabinoid receptor 2 (Homo sapiens, UniProt P34972); test: Agonist activity at CB2 receptor (unknown origin) expressed in CHO cells assessed as induction of calcium mobilization by fluo-4 AM dye-based fluorescence assay; type: functional, cell-based
[3] = species on record: Homo sapiens; test: Selectivity index, ratio of EC50 for CB1 receptor (unknown origin) to EC50 for CB2 receptor (unknown origin)
[4] = target: T2, Cannabinoid receptor 2; test: Agonist activity at CB2 receptor (unknown origin) expressed in CHO cells assessed as induction of calcium mobilization at 10 uM by fluo-4 AM dye-based fluorescence assay relative to CP55940; type: functional, cell-based
[5] = target: T2, Cannabinoid receptor 2; test: Agonist activity at CB2 receptor (unknown origin) expressed in CHO cells assessed as induction of calcium mobilization by fluo-4 AM dye-based fluorescence assay relative to CP55940; type: functional, cell-based
Summary of the method: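 Cell-based calcium mobilization, agonist mode, with CP55940 as positive control. Compounds giving more than 50% activation in a single-concentration 10 µM primary screen were run in dose-response to derive EC50.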

[6] = target: T1, Cannabinoid receptor 1; test: Antagonist activity at CB1 receptor (unknown origin) expressed in CHO cells assessed as inhibition of CP55940-induced calcium mobilization at 10 uM preincubated for 10 mins followed by CP55940-induction by fluo-4 AM dye-based fluorescence assay relative to SR141716A; type: functional, cell-based
Summary of the method: (§1)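 Cell-based calcium mobilization, antagonist mode, single-concentration screen at 10 µM against CB1 and CB2. SR141716A served as the antagonist-mode positive control.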

[7] = target: T1, Cannabinoid receptor 1; test: Agonist activity at CB1 receptor (unknown origin) expressed in CHO cells assessed as induction of calcium mobilization at 10 uM by fluo-4 AM dye-based fluorescence assay relative to CP55940; type: functional, cell-based
[8] = target: T2, Cannabinoid receptor 2; test: Antagonist activity at CB2 receptor (unknown origin) expressed in CHO cells assessed as inhibition of CP55940-induced calcium mobilization at 10 uM preincubated for 10 mins followed by CP55940-induction by fluo-4 AM dye-based fluorescence assay relative to SR141716A; type: functional, cell-based; summary of the method: as §1
[9] = target: T2, Cannabinoid receptor 2; test: Potency index, ratio of GW842166X EC50 to test compound EC50 for agonist activity at CB2 receptor (unknown origin); type: functional
[10] = target: T2, Cannabinoid receptor 2; test: Potency index, ratio of CP55940 EC50 to test compound EC50 for agonist activity at CB2 receptor (unknown origin); type: functional

T1 sequence (P21554 whole entry): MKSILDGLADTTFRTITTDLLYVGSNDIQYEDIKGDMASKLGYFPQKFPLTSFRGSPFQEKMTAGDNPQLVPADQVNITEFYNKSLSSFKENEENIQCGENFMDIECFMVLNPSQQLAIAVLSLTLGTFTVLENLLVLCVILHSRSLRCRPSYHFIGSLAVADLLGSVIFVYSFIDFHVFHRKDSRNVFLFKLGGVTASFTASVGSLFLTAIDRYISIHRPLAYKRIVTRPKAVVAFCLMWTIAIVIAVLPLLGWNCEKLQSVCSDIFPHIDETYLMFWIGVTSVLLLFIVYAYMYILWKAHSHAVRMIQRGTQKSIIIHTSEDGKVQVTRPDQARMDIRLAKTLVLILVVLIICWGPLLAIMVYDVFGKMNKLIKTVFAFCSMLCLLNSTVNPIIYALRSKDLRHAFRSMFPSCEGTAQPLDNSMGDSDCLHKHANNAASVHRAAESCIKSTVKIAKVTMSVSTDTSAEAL
T2 sequence (P34972 whole entry): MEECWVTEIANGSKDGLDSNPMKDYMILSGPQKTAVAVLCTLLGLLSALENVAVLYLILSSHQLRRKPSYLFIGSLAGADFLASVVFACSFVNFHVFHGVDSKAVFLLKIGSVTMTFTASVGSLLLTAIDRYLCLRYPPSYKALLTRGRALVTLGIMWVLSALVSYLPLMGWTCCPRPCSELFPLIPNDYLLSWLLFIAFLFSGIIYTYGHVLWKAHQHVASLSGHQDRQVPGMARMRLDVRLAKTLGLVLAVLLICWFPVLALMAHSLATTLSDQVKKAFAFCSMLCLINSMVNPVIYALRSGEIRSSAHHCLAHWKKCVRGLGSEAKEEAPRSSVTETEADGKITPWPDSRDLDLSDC

SMILES	EC50 [1] [nM]	EC50 [2] [nM]	Ratio EC50 [3]	Activity [4] [%]	Emax [5] [%]	inhibition [6] [%]	Activity [7] [%]	inhibition [8] [%]	Ratio EC50 [9]	Ratio EC50 [10]
CC(C)c1cc(C(=O)NC2C3CC4CC(C3)CC2C4)nnc1NCCO (stereo not given)	> 10000	99.9	> 100	124	127	1.87	-0.906			
CC(C)c1cc(C(=O)NC2C3CC4CC(C3)CC2C4)nnc1Nc1cccc(Cl)c1 (stereo not given)	> 10000	> 10000		19.2		5.1	2.12	19.4		
CC(C)c1cc(C(=O)NC2C3CC4CC(C3)CC2C4)nnc1N1CCCCC1 (stereo not given)	> 10000	3450	> 3	63	106	-3.84	-1.23			
CC(C)c1cc(C(=O)NC2CCCCC2)nnc1N1CCOCC1	> 10000	970	> 10	107	99	-8.12	-4.03			
CCC(CC)Nc1nnc(C(=O)NC2C3CC4CC(C3)CC2C4)cc1C(C)C (stereo not given)	> 10000	> 10000		25		4.48	-5.62	0.214		
CC(C)c1cc(N2CCN(C)CC2)nnc1C(=O)NC1C2CC3CC(C2)CC1C3 (stereo not given)	> 10000	> 10000		3.06		37.3	16.7	10.1		
CC(C)c1cc(C(=O)NC2C3CC4CC(C3)CC2C4)nnc1NC1CCCC1 (stereo not given)	> 10000	34.4	> 291	122	114	24.1	6.55		> 10	
CC(C)c1cc(N2CCOCC2)nnc1C(=O)NC12CC3CC(CC(C3)C1)C2	> 10000	396	> 25	117	93	16.9	3.8			
CC(C)c1cc(NCCO)nnc1C(=O)NC12CC3CC(CC(C3)C1)C2	> 10000	42.6	> 235	125	114		13.4			
CC(C)c1cc(N2CCOCC2)nnc1C(=O)NC1CCCCC1	> 10000	594	> 17	87.2	91	-9.42	6.25			
CC(C)c1cc(C(=O)NC2C3CC4CC(C3)CC2C4)nnc1NCC1CC1 (stereo not given)	6050	167	36	113	109		39.3			
CC(C)c1cc(NCCO)nnc1C(=O)NC1CCCCC1	> 10000	842	> 12	91.1	81		14.8			
CC(C)c1cc(C(=O)NC23CC4CC(CC(C4)C2)C3)nnc1N1CCOCC1	> 10000	349	> 29	101	125		-2.98			
CC(C)c1cc(Nc2cccc(Cl)c2)nnc1C(=O)NC1C2CC3CC(C2)CC1C3 (stereo not given)	> 10000	6700	> 1	48	77		-6.45	44.3		
O=C(NC1C2CC3CC(C2)CC1C3)c1ccc(N2CCOCC2)nn1 (stereo not given)	> 10000	8420	> 1	63.2	79	17.7	3.24			
CCCCNc1nnc(C(=O)NC2C3CC4CC(C3)CC2C4)cc1C(C)C (stereo not given)	2610	96.2	27	97.1	93		89.3			
CC(C)c1cc(NC(C)C(C)C)nnc1C(=O)NC1C2CC3CC(C2)CC1C3 (stereo not given)	> 10000	2940	> 3	82	77	7.68	10.7			

SMILES	EC50 [1] [nM]	EC50 [2] [nM]	Ratio EC50 [3]	Activity [4] [%]	Emax [5] [%]	inhibition [6] [%]	Activity [7] [%]	inhibition [8] [%]	Ratio EC50 [9]	Ratio EC50 [10]
CC(C)c1cc(C(=O)NC2C3CC4CC(C3)CC2C4)nnc1N1CCOCC1 (stereo not given)	> 10000	403	> 25	107	105	1.8	-0.267			
CC(C)c1cc(NC2CC2)nnc1C(=O)NC1C2CC3CC(C2)CC1C3 (stereo not given)	> 10000	17.1	> 584	119	117		7.48			
CC(C)c1cc(NC2CCCCC2)nnc1C(=O)NC1C2CC3CC(C2)CC1C3 (stereo not given)	> 10000	398	> 25	119	81		-0.238			
CC(C)c1cc(N2CCOCC2)nnc1C(=O)NC1C2CC3CC(C2)CC1C3 (stereo not given)	> 10000	3.67	> 2730	126	91		26.1		94	8
CC(C)c1cc(NC2CCCC2)nnc1C(=O)NC12CC3CC(CC(C3)C1)C2	> 10000	301	> 33	95.5	80	44.5	19.5			
CC(C)c1cc(C(=O)NC2C3CC4CC(C3)CC2C4)nnc1NC1CCCCC1 (stereo not given)	> 10000	199	> 50	106	91	39.3	2.64			
O=C(NC12CC3CC(CC(C3)C1)C2)c1ccc(N2CCOCC2)nn1	> 10000	> 10000		33.7			-4.49	25.8		
O=C(NC1CCCCC1)c1ccc(N2CCOCC2)nn1	> 10000	> 10000		17.7			-3.69	16.3		
CC(C)c1cc(NCCO)nnc1C(=O)NC1C2CC3CC(C2)CC1C3 (stereo not given)	> 10000	4.96	> 2020	137	94	-8.39	17.4			
CC(C)c1cc(N2CCCCC2)nnc1C(=O)NC1C2CC3CC(C2)CC1C3 (stereo not given)	> 10000	18.1	> 553	114	140	44.1	16			
CCCCNc1cc(C(C)C)c(C(=O)NC2CCCCC2)nn1	> 10000	> 10000		13.4		47.9	8.74	50.6		
CCCCNc1cc(C(C)C)c(C(=O)NC23CC4CC(CC(C4)C2)C3)nn1	10000	159	> 63	64	76		10.7			
CC(C)c1cc(NC2CCCC2)nnc1C(=O)NC1C2CC3CC(C2)CC1C3 (stereo not given)	> 10000	5.7	> 1750	141	107	38.2	23.2			
CCCCNc1cc(C(C)C)c(C(=O)NC2C3CC4CC(C3)CC2C4)nn1 (stereo not given)	> 10000	49.4	> 203	91.4	108		13.7			
CC(C)c1cc(NC2CCCC2)nnc1C(=O)NC1CCCCC1	> 10000	338	> 30	87.5	78		9.48			
CC(C)c1cc(NCC2CC2)nnc1C(=O)NC1C2CC3CC(C2)CC1C3 (stereo not given)	> 10000	47.7	> 210	125	135	22.1	31.3			
O=C(NCC1CCOCC1)c1cnc(Nc2ccc(Cl)cc2Cl)nc1C(F)(F)F [GW842166X]	> 10000		> 29	129		11.8	18.2			
